Assay outcomes from PubChem.
HCT116 bCat-KO = primary screen for growth suppressors in beta-catenin knockout HCT116 cells (colon tumor, human). HCT116 beta-catenin knockout viability, CellTiter-Glo, 60 h; hits give low values. viability, % at 10 µM. actives 1.5% (n = 140,000). AID 818, 2007;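 active means viability at or under a set limit, the compound median less 4 SD, cut at about 6% in these data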;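 further: 0% = Hyamine 1622 control at 20 µM and 100% = untreated cell control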
H69AR inhibit = proliferation blockers of H69AR lung cancer cells, primary screen, cell-based, human, 86K library; viability, % at 10 µM; actives 6% (n = 85,000); AID 598, 2007; H69AR lung tumor viability, ATP luminescence, 72 h; hits give low values;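 active means viability at or below 40%; inactive means viability above 40%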;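 further: multidrug resistant small cell line overexpressing MRP-1 efflux transporter; 100% = mean luminescence of untreated control wells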
HUVEC inhibit = inhibitors of HUVEC proliferation, primary screen, cell-based, 384-well; CellTiter-Glo luminescence, 72 h; hits give low values; viability, % at 10 µM (by protocol); actives 1.1% (n = 86,000); AID 648, 2007;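 active means viability at or below 30%; inactive means viability above 30%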;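 further: 100% = median luminescence of DMSO-only cell control wells on each plate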
HCT116 PTEN-null = growth suppression of PTEN-null HCT116, primary screen, cell-based, CellTiter-Glo. actives 1.2% (n = 140,000). viability, % at 10 µM. HCT116 PTEN-null viability, 60 h; hits give low values;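 active means viability at or below a set limit, 4 SD under the median of all tested compounds, cut at about 3.7% in these data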;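 further: PTEN knockout HCT116 line with beta catenin targeted HCT116 as companion control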
Fibroblast inh = antiproliferative effect on LL 47 fibroblasts – human, LL 47 cells, CellTiter-Glo luminescence, primary screen; LL 47 human lung fibroblast viability, ATP luminescence; hits give low values; actives 1.1% (n = 85,000); viability, % at 10 µM; AID 719, 2007;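 active means viability at or below 50% in the single dose screen; inactive means viability above 50%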;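 further: compound exposure lasted 72 h before the ATP readout; 100% = median luminescence of untreated cell-only wells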
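Times – overnight cell rest, 72 h compound treatment at 37 °C · Test system – human lung fibroblast line LL 47, low passage · Amount – 1,150 cells in each well · Controls – cell-only wells, no compound · Doses – 0.1% DMSO in all compound wells · Measured by – CellTiter-Glo luminescence · Buffer or medium – IMEM plus 15% FBS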
Pyk2 oligo antag = antagonists of Pyk2 self-association, primary screen, Q293 cells, FERM NanoBiT luminescence, HTS; actives 0.83% (n = 99,000); hits give low values; z-score (the deposit names both 25 µM and 10 µM); Protein-tyrosine kinase 2-beta (Homo sapiens), Q14289;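 active means Z-score of -3 or lower, scaled per plate to the spread of control and sample wells; inactive means z-score above -3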;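 further: negative z-score means lost luminescence so less FERM oligomerization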
Target sequence (Q14289 whole entry, looked up): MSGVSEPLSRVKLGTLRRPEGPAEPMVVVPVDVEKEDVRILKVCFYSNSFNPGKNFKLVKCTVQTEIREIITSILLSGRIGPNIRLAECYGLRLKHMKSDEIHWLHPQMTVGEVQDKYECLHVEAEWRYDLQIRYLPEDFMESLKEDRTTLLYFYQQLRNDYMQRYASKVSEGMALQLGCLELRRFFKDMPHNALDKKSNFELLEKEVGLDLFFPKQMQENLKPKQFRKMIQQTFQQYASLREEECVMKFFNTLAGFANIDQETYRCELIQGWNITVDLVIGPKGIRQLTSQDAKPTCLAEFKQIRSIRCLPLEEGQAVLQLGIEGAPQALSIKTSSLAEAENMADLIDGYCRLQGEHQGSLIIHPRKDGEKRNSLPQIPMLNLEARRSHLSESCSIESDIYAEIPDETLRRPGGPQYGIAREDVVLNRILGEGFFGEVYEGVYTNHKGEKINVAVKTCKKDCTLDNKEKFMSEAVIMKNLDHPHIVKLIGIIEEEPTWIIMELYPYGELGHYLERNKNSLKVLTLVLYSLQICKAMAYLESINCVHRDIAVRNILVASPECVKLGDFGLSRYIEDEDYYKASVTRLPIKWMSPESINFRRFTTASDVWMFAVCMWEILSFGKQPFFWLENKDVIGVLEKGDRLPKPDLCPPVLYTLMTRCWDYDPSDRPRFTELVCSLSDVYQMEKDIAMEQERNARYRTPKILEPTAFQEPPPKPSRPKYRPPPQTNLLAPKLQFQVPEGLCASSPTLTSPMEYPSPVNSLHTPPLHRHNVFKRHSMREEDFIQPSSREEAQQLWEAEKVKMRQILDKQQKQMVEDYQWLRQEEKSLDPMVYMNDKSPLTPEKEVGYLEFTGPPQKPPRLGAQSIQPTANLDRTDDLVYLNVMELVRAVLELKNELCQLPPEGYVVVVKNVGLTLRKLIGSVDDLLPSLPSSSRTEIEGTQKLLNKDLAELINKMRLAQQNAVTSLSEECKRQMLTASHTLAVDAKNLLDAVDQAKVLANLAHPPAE
Numbers without * were called inactive; · = not tested or not shown. The entries come from a sample that favours hits as a whole.

SMILES	HCT116 bCat-KO	H69AR inhibit	HUVEC inhibit	HCT116 PTEN-null	Fibroblast inh	Pyk2 oligo antag
O=C(c1ccc(Cl)cc1)c1c[nH]c(C(=O)C(Cl)(Cl)Cl)c1	1.8*	2.4*	49	2.5*	44*	-0.16
CC1Cc2ccccc2N1C(=O)CO/N=C/c1ccc(OC(F)F)cc1 (configuration not stated)	103	·	·	93	·	·
COc1ccccc1N1CCN(c2ccc(-c3ccccc3)nn2)CC1	13	19*	40	10	50*	-1.2
N#CC1=C(N)N(c2ccc(Br)cc2)C2=C(C(=O)CCC2)C1c1cccnc1 (configuration not stated)	83	83	89	86	92	-1.3
C=CCNC(=O)/C(C#N)=C\c1cc(Cl)c(O)c(OCC)c1	104	·	·	97	·	·
Cc1ccccc1Cn1cc(NC(=O)CSc2nc3c(c(C(F)(F)F)n2)CCc2ccccc2-3)cn1	29	·	·	36	·	1.2
O=C(Nc1ncc(Cc2cccc(Cl)c2)s1)c1cccs1	33	35*	31	42	84	-1.7
COC(=O)c1[nH]c2ccc(Br)cc2c1NC(=O)C(C)N1CCN(C2CCCCC2)CC1 (configuration not stated)	9	15*	29*	3.2*	25*	-0.08
O=C(NC(=S)Nc1ccc(S(=O)(=O)Nc2nccs2)cc1)c1cccc(F)c1	91	·	·	90	·	·
O=C(c1ccco1)n1nc(-c2ccccc2)nc1NCc1ccco1	95	81	91	105	93	-0.43
Cc1cccc(Nc2nc(NCc3ccco3)nc(N3CCOCC3)n2)c1	12	53	7.9*	13	84	-0.81
COc1ccc(Cl)cc1NC(=S)NCc1ccco1	86	95	96	83	93	0.33
CCOC(=O)Nc1ccc(C)cc1Br	0.4*	109	104	0.2*	107	-0.14
O=C1C(Nc2ccccc2)=C/C(=N/S(=O)(=O)c2cccs2)c2ccccc21	2.0*	·	·	1.7*	·	-3.8*
Cc1ccc(C(C)C)c(OCc2nnc(SCC(=O)Nc3ncc(C)s3)n2C)c1	91	9.8*	91	86	78	0.6
CCCc1nc2sc3c(SCC(=O)NCc4ccco4)ncnc3c2c2c1CCC2	30	8.6*	58	27	95	-0.22
COc1ccc2cc3cc(C(=O)Nc4cc(OC)c(OC)c(OC)c4)oc3nc2c1	86	87	76	62	104	-1.7
COC(=O)c1c(NC(=S)Nc2ccc(F)cc2[N+](=O)[O-])sc2c1CCCCC2	94	·	·	90	·	·
CCOC(=O)Cc1c(C)nc2c(-c3ccc(Cl)cc3)c[nH]n2c1=O	62	23*	57	55	·	-0.79
CCCC1C(C(=O)OCC)=C(C)NC(C)=C1C(=O)OCC	85	61	94	84	96	-3.1*
O=C(O)CCCN=CC1=C(O)C(C(=O)c2ccccc2)CCC1=O (configuration not stated)	93	95	103	93	97	1
CC(=O)Nc1cccc(C(=O)/C=C/c2ccco2)c1	18	·	·	22	·	0.05
Clc1ccc(C(c2nnnn2C2CCCC2)N2CCN(c3nc4ccccc4s3)CC2)cc1 (configuration not stated)	·	54	115	·	86	-3.3*
C=C(C)CN1C(=O)C(O)(CC(=O)c2ccc3c(c2)OCCO3)c2ccccc21 (configuration not stated)	25	39*	93	79	103	0.16
Cc1nc2ccc(C(C(F)(F)F)(C(F)(F)F)C(F)(F)F)cc2[nH]1	53	94	79	55	78	-1.9
Cc1ccc(-c2noc(CCC(=O)NCCCN3CCN(c4cccc(Cl)c4)CC3)n2)cc1	7	37*	23*	5	57	2.1
O=C(NCCc1ccc(Cl)cc1)/C(=C/c1cccnc1)NC(=O)c1ccccc1	99	·	·	93	·	·
Clc1ccc(Nc2nc(-c3ccncc3)cs2)cc1	·	85	72	·	91	-0.34
Cc1cccc(NC(=O)CSc2nc(N)c(NC(=O)c3cccs3)c(=O)[nH]2)c1C	98	·	·	95	·	·
